Test [1] can be described thus: Inhibition of CDK4/cyclin D expressed in baculovirus infected insect Sf21 cells using [gamma-P32]ATP and histone H1 as substrate after 10 mins by radiometric assay. Summed up:
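20 µL reactions in 50 mM Tris-HCl with 10 µM ATP, 0.2 µCi [γ-32P]ATP, 10 mM MgCl2, 5 mM DTT, 4 µg histone H1 substrate; 10 min with inhibitor, stopped with 30% phosphoric acid. Spotted on P81 paper, washed five times in 10 mM Tris-HCl pH 8.0/0.1 M NaCl, radioactivity imaged; IC50 = concentration giving 50% inhibition.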

The subject of another test is A-431. The experiment in a line: Growth inhibition of human A431 cells after 2 days by SRB assay. It is filed as functional. The note with it: A-431, 48 h. Summed up: (§1)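 Cells kept in RPMI 1640 with 10% FBS at 37 °C, 5% CO2; 1000 cells/well plated, compounds added next day at various concentrations for two days. Fixed with 4% formalin, stained with 0.1% sulforhodamine B, dye eluted in 0.1 M Tris/HCl pH 8.0, absorbance at 520 nm. Triplicate, averaged; 0% = treatment-time absorbance, 100% = untreated two-day growth; GI50 = 50% growth inhibition.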

The next test relates to SNU-638. The test can be described thus: Growth inhibition of human SNU638 cells after 2 days by SRB assay. It is filed as functional. Conditions: SNU-638, 48 h. Summed up: as §1
Background: The SRB assay estimates cell density from bound dye.

For a further test, the system named is HCT116 (Homo sapiens). The experiment in a line: Growth inhibition of human HCT116 cells after 2 days by SRB assay. Conditions: HCT116, 48 h.
Test [2] concerns the target Cyclin-dependent kinase 2/cyclin A (Homo sapiens, UniProt P24941). The experiment in a line: Inhibition of CDK2/cyclin A expressed in baculovirus infected insect Sf21 cells using [gamma-P32]ATP and histone H1 as substrate after 10 mins by radiometric assay.
The target in test [3] is Epidermal growth factor receptor (Homo sapiens, UniProt P00533). The experiment in a line: Inhibition of human EGFR. Summed up:
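Kinase activity measured with the C-terminal human EGFR tyrosine kinase domain; IC50 taken as the inhibitor concentration giving 50% inhibition.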

By pIC50 is commonly meant −log10 of the IC50, conventionally taken in molar units. Read a high pIC50 as a small IC50. The term GI50 denotes the concentration at which growth is held to half of that of the control. Higher therefore signals less potent growth inhibition.

pIC50: −log10 of the molar value. Bounds are passed on as bounds.

Epidermal growth factor receptor, sequence (P00533 whole entry, the tested form may be a part): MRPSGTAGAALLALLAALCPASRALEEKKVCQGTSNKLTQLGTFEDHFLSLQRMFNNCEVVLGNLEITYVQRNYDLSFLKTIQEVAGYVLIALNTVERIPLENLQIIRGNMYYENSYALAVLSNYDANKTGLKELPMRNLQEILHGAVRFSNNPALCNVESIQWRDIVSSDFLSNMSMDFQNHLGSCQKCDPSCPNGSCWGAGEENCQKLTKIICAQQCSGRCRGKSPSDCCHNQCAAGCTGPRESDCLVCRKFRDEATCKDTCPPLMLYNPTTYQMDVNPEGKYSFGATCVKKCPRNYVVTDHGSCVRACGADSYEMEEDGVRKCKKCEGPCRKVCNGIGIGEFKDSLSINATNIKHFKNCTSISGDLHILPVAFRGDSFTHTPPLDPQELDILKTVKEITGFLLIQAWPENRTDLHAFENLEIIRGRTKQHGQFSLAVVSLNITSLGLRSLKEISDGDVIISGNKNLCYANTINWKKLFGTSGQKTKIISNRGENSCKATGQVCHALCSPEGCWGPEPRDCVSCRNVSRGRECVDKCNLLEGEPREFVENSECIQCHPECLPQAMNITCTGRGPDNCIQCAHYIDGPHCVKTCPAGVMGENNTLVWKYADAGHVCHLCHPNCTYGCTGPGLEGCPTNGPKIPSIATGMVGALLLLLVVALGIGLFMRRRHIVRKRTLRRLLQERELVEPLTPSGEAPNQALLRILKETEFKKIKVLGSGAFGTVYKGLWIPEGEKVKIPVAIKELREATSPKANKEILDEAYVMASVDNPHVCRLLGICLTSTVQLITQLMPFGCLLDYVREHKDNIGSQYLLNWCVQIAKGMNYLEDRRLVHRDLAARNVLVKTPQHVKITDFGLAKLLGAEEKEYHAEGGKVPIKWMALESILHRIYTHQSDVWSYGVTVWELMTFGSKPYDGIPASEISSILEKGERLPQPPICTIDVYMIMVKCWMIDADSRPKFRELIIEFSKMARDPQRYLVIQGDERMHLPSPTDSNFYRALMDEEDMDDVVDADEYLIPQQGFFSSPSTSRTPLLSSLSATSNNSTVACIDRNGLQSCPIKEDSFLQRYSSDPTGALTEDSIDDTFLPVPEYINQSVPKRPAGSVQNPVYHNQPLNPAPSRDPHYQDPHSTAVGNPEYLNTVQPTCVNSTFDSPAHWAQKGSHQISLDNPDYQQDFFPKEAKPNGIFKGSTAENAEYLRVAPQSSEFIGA

Compound `Cn1cnc2c(NCc3ccccc3)nc(NCCO)nc21` [OLOMOUCINE] gave a pIC50 in test [1] of 4.35. For the same compound, the figures for the concentration for 50% growth inhibition (GI50) in the test on A-431, with SNU-638 and in the test on HCT116 (Homo sapiens) were 16.6 µM, 16.6 µM and 12.1 µM, respectively.
Regarding `Nc1scc2c1c(NCCO)nc1nc(NCCO)nc(N)c12`, the negative-log IC50 (pIC50) in test [1] was below 4.32; in test [2], 7.05; in test [3] it was 4.18. In addition, the GI50 in the test on A-431 is 4.6 µM; with SNU-638 it was 2.57 µM; in the test with HCT116 (Homo sapiens), 11.4 µM.
On to `Nc1scc2c1c(Nc1ccc(S(N)(=O)=O)cc1)nc1ncnc(N)c12`, for which the negative logarithm of the IC50 (pIC50) is below 3.92 in test [1], 4.44 in test [2] and 4.53 in test [3]. Besides, the concentration for 50% growth inhibition (GI50) in the test with A-431 is 3.94 µM; in the test on SNU-638 it was 2.56 µM; in the test on HCT116 (Homo sapiens) it was 8.89 µM.
In the case of `Cc1c(C#N)c(NCCO)nc2nc(NCCO)nc(N)c12`, the negative logarithm of the IC50 (pIC50) in test [1] is 5.00; in test [2], 5.42; in test [3] it was 4.32. Moreover, the figures for the GI50 in the test with A-431, in the test with SNU-638 and with HCT116 (Homo sapiens) were 31.9 µM, 18.2 µM and 20.1 µM, respectively.
As to `N#Cc1cc2c(N)ncnc2nc1NCCO`, the negative-log IC50 (pIC50) in test [1] was below 3.70; in test [2], 4.53; in test [3] it was 4.03. Besides, the GI50 in the test with A-431 came to 26.6 µM; in the test on SNU-638, 20.8 µM; in the test on HCT116 (Homo sapiens), 4.5 µM.
`N#Cc1cc2c(N)nc(NCCO)nc2nc1Nc1ccc(S(N)(=O)=O)cc1`: the values for the negative logarithm of the IC50 (pIC50) in test [1], in test [2] and in test [3] were 3.92, 6.05 and below 4.00, respectively. Moreover, the results for the GI50 in the test on A-431, with SNU-638 and in the test on HCT116 (Homo sapiens) were 36.3 µM, 35.8 µM and 48.2 µM, respectively.
As to `COc1cccc2c1C(=O)c1c(O)c3c(c(O)c1C2=O)C[C@@](O)(C(=O)CO)C[C@@H]3O[C@H]1C[C@H](N)[C@H](O)[C@H](C)O1` [DOXORUBICIN], the GI50 in the test on A-431 stood at 0.18 µM; in the test on HCT116 (Homo sapiens), 0.13 µM.
Consider `N#Cc1cc2c(N)ncnc2nc1Nc1ccc(S(N)(=O)=O)cc1`, for which the negative-log IC50 (pIC50) was 4.89 in test [1], 6.52 in test [2] and below 4.00 in test [3]. The concentration for 50% growth inhibition (GI50) in the test with A-431 came out at 7.8 µM; in the test on SNU-638, 7.57 µM; with HCT116 (Homo sapiens), 19.3 µM.
For the compound `Nc1scc2c1c(NCCO)nc1ncnc(N)c12`, the negative-log IC50 (pIC50) was 4.54 in test [1], 6.30 in test [2] and below 4.00 in test [3]. Further, the GI50 with A-431 was determined as 54.3 µM; in the test with SNU-638 it was 18.3 µM; with HCT116 (Homo sapiens), 6.46 µM.
With `CC[C@H](CO)Nc1nc(NCc2ccccc2)c2ncn(C(C)C)c2n1` [SELICICLIB], the pIC50 in test [1] is 4.82.
Take `N#Cc1cc2c(N)nc(NCCO)nc2nc1NCCO`: the values for the pIC50 in test [1], in test [2] and in test [3] were 4.55, 5.20 and below 4.00, respectively. For the same compound, the concentration for 50% growth inhibition (GI50) in the test with A-431 worked out at 6.25 µM; in the test on SNU-638, 7.95 µM; in the test on HCT116 (Homo sapiens) it was 10.9 µM.
With `Nc1scc2c1c(Nc1ccc(S(N)(=O)=O)cc1)nc1nc(NCCO)nc(N)c12`, the negative-log IC50 (pIC50) is 4.36 in test [1], 5.09 in test [2] and below 4.00 in test [3]. Moreover, the concentration for 50% growth inhibition (GI50) in the test on A-431 was 21.9 µM; in the test on SNU-638 it was 26.1 µM; in the test on HCT116 (Homo sapiens), 47.7 µM.
On to `Cc1c(C#N)c(Nc2ccc(S(N)(=O)=O)cc2)nc2ncnc(N)c12`, for which the negative-log IC50 (pIC50) is 4.80 in test [1], 5.00 in test [2] and below 4.00 in test [3]. Also, the results for the 50% growth inhibitory concentration (GI50) in the test with A-431, with SNU-638 and in the test on HCT116 (Homo sapiens) were 2.94 µM, 6.2 µM and 16.6 µM, respectively.
Regarding `Cc1c(C#N)c(Nc2ccc(S(N)(=O)=O)cc2)nc2nc(NCCO)nc(N)c12`, the negative-log IC50 (pIC50) was 4.02 in test [1], 5.51 in test [2] and below 4.00 in test [3]. Besides, the results for the concentration for 50% growth inhibition (GI50) in the test with A-431, in the test on SNU-638 and with HCT116 (Homo sapiens) were above 100 µM, 17.1 µM and 38.2 µM, respectively.
`Cc1c(C#N)c(NCCO)nc2ncnc(N)c12`: the pIC50 in test [1] is 4.44; in test [2], 4.53; in test [3], below 4.00. Moreover, the GI50 came to 5.06 µM in the test with A-431, 2.58 µM with SNU-638 and 4.1 µM in the test with HCT116 (Homo sapiens).
